Shown are actives, neighbours in structure and some others; about 3.5% of the full set was active somewhere.
MrgX1 ag: agonists of human MrgX1 receptor, primary screen, HEK293 cells, Fluo-4 calcium flux | 310,000 compounds, 0.44% hits | Fluo-4 calcium fluorescence, agonist mode; hits give high values | B-score at 10 µM;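 active = calcium response B-score plate-corrected fluorescence ratio at least 3 library SD, with starting fluorescence B-score inside 5 SD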
Target sequence (Q96LB2 whole entry, looked up): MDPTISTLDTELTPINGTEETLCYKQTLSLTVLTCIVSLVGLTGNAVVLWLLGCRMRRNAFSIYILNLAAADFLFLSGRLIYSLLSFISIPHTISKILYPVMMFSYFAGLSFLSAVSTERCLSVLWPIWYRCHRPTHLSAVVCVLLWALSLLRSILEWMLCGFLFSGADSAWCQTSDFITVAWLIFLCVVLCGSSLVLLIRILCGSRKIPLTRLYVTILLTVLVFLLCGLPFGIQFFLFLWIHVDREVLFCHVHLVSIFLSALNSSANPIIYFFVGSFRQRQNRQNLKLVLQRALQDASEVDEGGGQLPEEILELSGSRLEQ
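Material: MrgX1-expressing HEK293 cells; input: 15,000 cells per well; doses: test compound given as first of three sequential additions; schedule: overnight plating before 1 h dye loading; technique: Fluo-4 NW calcium-flux fluorescence, kinetic read; evaluation: baseline-normalised fluorescence change ratio, B-scored; control set: plate-wise positive and negative controls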
MrgX1 PAM: positive allosteric modulators of MrgX1, primary screen, HEK293 cells, Fluo-4 calcium flux; FDSS; hits give high values; B-score at 10 µM; 310,000 compounds, 0.63% hits;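 active = plate-corrected calcium response at least 3 library SD above typical, normal starting fluorescence, not activating the receptor alone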;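 also: compound read alongside a low EC10 to EC30 dose of BAM8-22 agonist; peak minus trough fluorescence over baseline measured at the second addition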
RGS4 inh: RGS4 inhibitors, primary screen, cell-based, HEK293 M3R inducible RGS4, calcium flux; B-score at 10 µM; 310,000 compounds, 0.45% hits; Regulator of G-protein signaling 4 (Homo sapiens), P49798; Fluo-4 calcium flux; hits give high values; triggered by carbachol at its EC20;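 active = B-score, a plate-corrected calcium signal, over three deviations above library mean, with baseline fluorescence within five deviations of library mean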;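 also: RGS4 expression induced by doxycycline in cells with stable M3 receptor; B-score is computed from the integrated fluorescence ratio over baseline after carbachol; higher B-score means a larger calcium signal and so more RGS4 inhibition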
Target sequence (P49798 whole entry, looked up): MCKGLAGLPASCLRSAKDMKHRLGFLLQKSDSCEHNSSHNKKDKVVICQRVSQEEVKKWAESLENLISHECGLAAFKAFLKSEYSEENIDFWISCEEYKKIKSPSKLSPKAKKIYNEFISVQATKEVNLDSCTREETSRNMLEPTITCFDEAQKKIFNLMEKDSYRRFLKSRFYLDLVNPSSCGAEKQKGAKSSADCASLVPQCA
MrgX1 antag: antagonists of human MrgX1 receptor, primary screen, HEK293 cells, Fluo-4 calcium flux. BAM8-22 antagonism; hits give low values. B-score at 10 µM. 310,000 compounds, 1.3% hits. AID 588676, 2011;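 active = calcium-response B-score plate-corrected more than 3 library SD below zero, starting fluorescence within 5 deviations, no agonist response on first addition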;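 also: peak minus trough fluorescence over baseline after final BAM8-22 challenge near maximal dose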
RGS4 pot: RGS4 potentiators or activators, primary screen, cell-based, HEK293 M3R inducible RGS4, calcium flux. 310,000 compounds, 0.92% hits. AID 463111, 2010. B-score at 10 µM. carbachol calcium flux Fluo4; hits give low values;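 active = B-score of the integrated calcium signal more than 4 SD below the library mean, with starting fluorescence not abnormally high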;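 also: negative B-score means reduced calcium response which marks RGS4 activation or potentiation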
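Material: M3R-expressing HEK293 line, RGS4 induced by doxycycline | Schedule: Overnight RGS4 induction, 30 min dye load 37 °C, 20 min compound RT | Measured by: Fluo4 fluorescence kinetic imaging of calcium | Read-out: Integrated calcium ratio converted to B score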
MrgX1 ant reconf: MrgX1 receptor antagonists, duplicate retest, confirmation, HEK293 cells, Fluo-4 calcium flux. AID 602420, 2012. BAM8-22 calcium flux; hits give low values. shares compounds with MrgX1 antag. remaining BAM8-22 calcium response % of control (hits give low values), % at 10 µM. 2,300 compounds, 19% hits;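 active = remaining agonist calcium response no higher than 100% minus 3 SD of agonist-only control wells, with starting fluorescence near control levels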;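 also: agonist BAM8-22 given at a near maximal EC90 to ECmax level; peak minus minimum fluorescence divided by baseline after agonist addition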
HEK293 Ca flux: nonspecific calcium signal in parental HEK293, confirmation, counter-screen for MrgX1 antagonist project, parental HEK293 cells, Fluo-4 calcium flux | shares compounds with MrgX1 antag | Fluo-4 calcium fluorescence, FDSS | fluorescence ratio F(max-min)/F0 at 10 µM | 4,000 compounds, 2% hits;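 active = duplicate-averaged calcium fluorescence ratio at least three times the standard deviation of buffer wells, a nonspecific response in parental cells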
HEK293 Ca counter: calcium response in parental HEK293 cells, primary screen, counter-screen for MrgX1 allosteric activator project, cell-based, Fluo-4 calcium flux, duplicate. Fluo-4 fluorescence ratio; hits give high values. 4,000 compounds, 0.4% hits. fluorescence ratio F(max-min)/F0 at 10 µM. shares compounds with MrgX1 antag. AID 624114, 2012;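 active = calcium fluorescence ratio, averaged over duplicates, at least 3 SD of the buffer-well ratio, meaning a nonspecific response in receptor-free cells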;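 also: untransfected parental HEK293 lacking MrgX1 used as counterscreen for MrgX1 allosteric activators; fluorescence change taken during the second addition on a kinetic imager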
HEK293 Ca cntr2: calcium response in parental HEK293 cells, primary screen, counter-screen for MrgX1 agonist project, cell-based, Fluo-4 calcium flux, duplicate, agonist mode. shares compounds with MrgX1 antag. Fluo-4 calcium fluorescence (FDSS); hits give high values. fluorescence ratio F(max-min)/F0 at 10 µM. 4,000 compounds, 8.7% hits;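 active = calcium fluorescence ratio at least three times the spread of buffer wells, meaning a non-specific response in parental cells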
* hit, by the source's call; i = inactive; / = no result shown.

SMILES | MrgX1 ag | MrgX1 PAM | RGS4 inh | MrgX1 antag | RGS4 pot | MrgX1 ant reconf | HEK293 Ca flux | HEK293 Ca counter | HEK293 Ca cntr2
CC1Cc2ccccc2N1C(=O)CN1CCCCC1 (centres undefined) | i | i | i | i | i | / | / | / | /
CC(=O)C(Cc1ccccc1)NC(=O)COC(=O)CCN1C(=O)C2CC=CCC2C1=O (centres undefined) | i | i | i | i | i | / | / | / | /
CCOC(=O)CN1C(=O)C(Sc2n[nH]c(-c3ccccc3)n2)CCc2ccccc21 (centres undefined) | i | i | i | i | i | / | / | / | /
COc1ccc(CC(=O)OCC(=O)Nc2ncc(Cl)cc2Cl)cc1 | i | i | i | -4.7* | i | i | i | i | i
CC(c1ccccc1)N(CCC(c1ccccc1)C1CCOC(C)(C)C1)C(=O)c1ccco1 (centres undefined) | i | i | i | i | i | / | / | / | /
CCOC(=O)C1=C(CSc2nc3c(cc2C#N)CN(C)CC3)OC(N)=C(C#N)C1c1ccc(F)cc1 (centres undefined) | i | i | i | -5.4* | i | i | i | i | i
CC(=O)Nc1ccc(S(=O)(=O)Nc2cc(C)c(-n3nc4ccccc4n3)cc2O)cc1 | i | i | i | -5.2* | i | i | i | i | i
Cc1ccc(NC(=O)c2sccc2C)cc1S(=O)(=O)N(C)C | i | i | i | -5.2* | i | i | i | i | i
Cn1nccc1C(=O)N1CCc2c([nH]c3ccccc23)C1c1ccc(F)cc1 (centres undefined) | i | i | i | -7.3* | i | i | i | i | i
Brc1ccc(-c2nc3ncccn3c2NC2CCCCC2)o1 | i | i | i | -5.3* | i | i | i | i | i
CN(CCc1ccccn1)C(=O)CC1C(=O)NCCN1Cc1cccc(F)c1 (centres undefined) | i | i | i | i | i | / | / | / | /
O=C(NC(C(=O)N/N=C/c1ccncc1)c1n[nH]c(=O)c2ccccc12)c1ccccc1 (centres undefined) | i | i | i | i | i | / | / | / | /
COc1ccc([N+](=O)[O-])cc1NC(=S)NC(C)=O | i | i | i | i | i | / | / | / | /
COc1ccccc1N1CCN(C(=O)c2oc3cc(C)c(C)cc3c2C)CC1 | / | / | i | / | i | / | / | / | /
CC(C)Sc1nc(C(F)(F)F)cc(=O)n1-c1ccccc1 | i | i | i | -8.2* | i | i | i | i | i
COc1ccc(CNc2nc(-c3ccccc3)nn2C(=O)c2cccs2)cc1 | i | i | i | -4.9* | i | i | i | i | 55*
COc1cc(C(=O)N/N=C/c2ccc(OC(=O)c3cccc(C)c3)cc2)ccc1O | i | i | i | i | i | / | / | / | /
Nc1nnc(SCc2cc3c(cc2Cl)OCO3)s1 | i | i | i | -6.3* | i | i | i | i | i
O=C(NC1CCS(=O)(=O)C1)C12CC3CC(CC(C3)C1)C2 (centres undefined) | i | i | i | -9.4* | i | i | i | i | i
Cc1cccc(S(=O)(=O)Nc2ccc(-c3ccc4nncn4n3)cc2)c1 | i | i | i | i | i | / | / | / | /
O=C(CCl)Nc1ccccc1C(=O)c1ccccc1 | i | i | i | i | i | / | / | / | /
CSCC(C)N1CCC(N2CCC(C(=O)NCc3ccccn3)CC2)CC1 (centres undefined) | i | i | i | i | i | / | / | / | /
CCCCC(=O)NC(=S)Nc1ccccc1N1CCCCC1 | i | i | i | i | i | / | / | / | /
C[C@H]1CN=C(Nc2ccccc2)N1CCCC1CCCCC1 | i | i | i | -6.1* | i | i | i | i | i
CC(C)[C@@H](C(=O)OCC(=O)Nc1ccc2c(c1)OCO2)N1C(=O)c2ccccc2C1=O | i | i | i | -5.3* | i | i | i | i | i
SMILES | MrgX1 ag | MrgX1 PAM | RGS4 inh | MrgX1 antag | RGS4 pot | MrgX1 ant reconf | HEK293 Ca flux | HEK293 Ca counter | HEK293 Ca cntr2
CC1(C)CC(=O)C(C=Nc2cccnc2)=C(O)C1 | i | i | i | -4.6* | i | i | i | i | i
COc1ccc(CCNc2nc(N3CCOCC3)nc(N3CCOCC3)n2)cc1OC | i | i | i | -5.9* | i | i | i | i | i
O=C1CCC(=O)N1CN(C(=O)c1ccco1)c1ccccc1 | i | i | i | -6.6* | i | i | i | i | i
COc1ccc(-c2nc3ccccc3c(=O)n2CCOc2ccc(C)cc2C)cc1 | i | i | i | i | i | / | / | / | /
CSCCC(C(=O)OCC(=O)c1ccc(C)c(C)c1)N1C(=O)c2cc(Cl)c(Cl)cc2C1=O (centres undefined) | i | i | i | -5.2* | i | i | i | i | i
C=CCn1c(COc2ccccc2)nc2ccccc21 | i | i | i | i | i | / | / | / | /
Cc1cccc(CS(=O)(=O)Cc2ccc(C(=O)NC3CCCCCC3)o2)c1 | i | i | i | i | i | / | / | / | /
CCOc1cc(CNc2ccc(OC)cc2)cc(Br)c1OCC(=O)NC(C)(C)C | i | i | i | i | i | / | / | / | /
Fc1ccc(CN2CCSCC2)cc1F | i | i | i | -4.5* | i | i | i | i | i

From PubChem BioAssay
